Screens: PubChem, several laboratories
TMEM16A act – TMEM16A chloride channel activators or potentiators, primary screen, cell-based, HTS; 0.3% of 340,000 active; AID 623877, 2012; HEK293 TMEM16A/YFP-H148Q/I152L, iodide quench fluorescence; hits give low values; B-score at 10 µM; Anoctamin-1 (Mus musculus), Q8BHY3;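 active = fluorescence-ratio B-score plate-corrected deviation score at least 3 library SD below zero, with starting fluorescence score within 5 deviations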;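 also: channel opened by trigger with iodide after compound preincubation; score built on the fluorescence ratio of max minus min over baseline; more negative score means more quench and so TMEM16A activation or potentiation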
TMEM16A inh – TMEM16A chloride channel inhibitors, primary screen, cell-based, HTS | Anoctamin-1 (Mus musculus), Q8BHY3 | 1.2% of 310,000 active | HEK293 TMEM16A/YFP iodide influx fluorescence, ionomycin | normalized B-score (activity score, 25-100; higher = stronger inhibition) at 10 µM;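 active = ratio plate-corrected score three or more library SD toward inhibition, starting fluorescence score within five deviations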;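 also: score derived from kinetic fluorescence span divided by baseline fluorescence per well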
DAGLB inhibitor – DAGLB lipase inhibitors, primary screen, biochemical, fluorescence, HTS; inhibition, % at 5.17 µM; AID 504411, 2011; HEK293T DAGLB membrane lysate, EnzChek fluorogenic substrate; Diacylglycerol lipase-beta (Homo sapiens), Q8NCG7; 0.059% of 340,000 active; in the data active = inhibition above about 34%;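 also: 0% = enzyme with vehicle and 100% = wells lacking enzyme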
Target sequence (Q8NCG7 whole entry, looked up): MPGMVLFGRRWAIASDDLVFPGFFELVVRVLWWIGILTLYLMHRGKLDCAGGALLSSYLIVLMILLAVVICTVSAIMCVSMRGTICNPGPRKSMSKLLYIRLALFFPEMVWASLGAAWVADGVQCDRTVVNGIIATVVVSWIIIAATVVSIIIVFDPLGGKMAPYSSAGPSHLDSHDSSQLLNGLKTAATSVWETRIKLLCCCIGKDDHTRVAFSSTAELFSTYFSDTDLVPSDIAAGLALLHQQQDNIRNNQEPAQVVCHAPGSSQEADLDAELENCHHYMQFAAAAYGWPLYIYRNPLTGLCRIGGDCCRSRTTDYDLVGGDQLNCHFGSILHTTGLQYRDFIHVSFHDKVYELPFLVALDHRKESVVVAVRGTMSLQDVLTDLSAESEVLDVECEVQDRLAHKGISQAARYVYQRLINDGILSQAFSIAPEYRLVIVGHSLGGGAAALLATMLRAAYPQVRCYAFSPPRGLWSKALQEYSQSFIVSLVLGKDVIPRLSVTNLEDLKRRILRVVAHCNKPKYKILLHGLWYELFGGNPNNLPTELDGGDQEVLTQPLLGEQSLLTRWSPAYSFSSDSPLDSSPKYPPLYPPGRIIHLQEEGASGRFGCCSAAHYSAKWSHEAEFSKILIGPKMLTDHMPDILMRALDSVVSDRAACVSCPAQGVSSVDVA
MT1-MMP act inh – blockers of MT1-MMP proenzyme processing, primary screen, HT1080 RFP-PRO-GFP cells, GFP/RFP fluorescence. Matrix metalloproteinase-14 (Homo sapiens), P50281. GFP/RFP ratio change, % at 20 µM. 0.061% of 360,000 active. AID 651647, 2012. GFP/RFP ratio fluorescence, overnight; percent of plate control window, DMSO zero;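 active = GFP/RFP ratio change of at least 30% with cell ATP level not reduced by more than half and red fluorescence within 50% of control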
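Material: RFP-PRO-GFP reporter HT1080 cells. Dosing: single-point 20 µM compound, 1% DMSO. Controls: DMSO and RFP-L50D-GFP cell wells. Timing: cells overnight before dosing, compound overnight, 37 °C, 5% CO2. Measure: GFP/RFP fluorescence ratio.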
TMEM16A reconf – TMEM16A chloride channel inhibitors, confirmation, cell-based, re-confirmation; shares compounds with TMEM16A inh; HEK293 TMEM16A/YFP-H148Q, iodide quench fluorescence; ionomycin added to raise cell calcium; inhibition, % at 10 µM; 39% of 2,300 active; AID 652189, 2013;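 active = mean duplicate percent inhibition, scaled so buffer wells are 0 and the reference blocker 100, over three buffer SD above buffer mean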
TMEM16A Ca cntr – calcium mobilization in TMEM16A/YFP HEK293 cells, confirmation, counter-screen for TMEM16A inhibitor project; calcium response (% of ionomycin), % at 10 µM; AID 652231, 2013; Fluo4 calcium mobilization; 2% of 2,300 active; shares compounds with TMEM16A inh;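 active = duplicate-averaged calcium signal over 20% of the ionomycin maximum, relative to buffer baseline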;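 also: each well's signal is peak minus trough fluorescence divided by its pre-addition baseline; 0% = buffer wells and 100% = ionomycin wells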
Parental YFP cnt – iodide YFP quench changes in parental YFP-HEK293, counter-screen for TMEM16A inhibitor project, cell-based; ionomycin; shares compounds with TMEM16A inh; 2,300 tested, under 10 active; YFP ratio F(max-min)/F0 at 10 µM;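 active = yellow fluorescent protein signal ratio exceeding the buffer control mean by over 5 SD of those controls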;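 also: ratio is mean of duplicate wells from kinetic YFP trace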
ClC-1 rat inh – ClC-1 chloride channel inhibition, selectivity assay for TMEM16A inhibitor project, cell-based, voltage-dependent ClC-1. shares compounds with TMEM16A inh. CHO ClC-1-YFP, iodide influx fluorescence quench; iodide control reads 0, buffer control 100. ratio percent, % at 10 µM. 2,300 tested, under 10 active. AID 652236, 2013;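 active = duplicate-mean ratio percent above the mean of iodide-only control wells, which defines zero, plus 5 of their SD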;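 also: higher percent means stronger block of ClC-1 iodide influx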
* marks the source's active call; other numbers are inactive results; i = inactive; . = no result shown. In the library only some 1.3% were active in any assay of this set; here they are far more common.

SMILES	TMEM16A act	TMEM16A inh	DAGLB inhibitor	MT1-MMP act inh	TMEM16A reconf	TMEM16A Ca cntr	Parental YFP cnt	ClC-1 rat inh
Cc1ccc(C(=O)NC(=S)NNC(=O)COc2ccccc2C)cc1	i	25*	0.1	-3.6	20.5%*	i	-0.923	-5.0
CC(C)C(=O)NC(=S)/C=C1/N(C)c2ccccc2C1(C)C	i	i	2.1	-3.9	.	.	.	.
CC1CCCN(c2nc3ccccc3nc2C(C#N)S(=O)(=O)c2ccccc2)C1 (stereo not given)	i	i	2.1	-90.1	.	.	.	.
CC1CC(c2ccccc2)n2nc(N3C(=O)c4ccccc4C3=O)nc2N1 (stereo not given)	i	25*	1.4	0.2	i	i	-1.16	-13.5
Cc1nn(-c2ccccc2)c(Cl)c1C(=O)Nc1nnc(C2CCCC2)s1	i	25*	-1.4	-3.2	i	i	-1.13	-16.5
CCc1nc2ccc(C(=O)N(CC)CCN(C)C)cn2c1N(CC)CCOC	.	.	.	-2.7	.	.	.	.
N#Cc1nc(N2CCCC2)nc(N2CCCC2)n1	i	100*	-3.6	12.3	22.0%*	i	-0.92	0.0
COc1ccc(CNc2ccc(-c3ccccc3OC)nn2)cc1	i	i	-16.9	0.2	.	.	.	.
CCN(CC)S(=O)(=O)c1ccc(S(=O)(=O)Nc2c(C)nn(C)c2C)cc1	i	25*	2.2	-2.3	29.5%*	i	-0.907	-5.0
CC(C)CC1CC(=O)OC1(C)C(=O)CSc1nc2ccccc2s1 (stereo not given)	i	100*	-4.2	1.2	i	i	-1.19	-6.0
O=C(NNC(=S)Nc1ccccc1)c1cc(Br)ccc1Cl	i	25*	5.7	3.7	17.5%*	i	-1	-8.5
COP(=O)(OC)C(Nc1ccc(C)cc1)c1ccc(Br)cc1 (stereo not given)	i	.	0.3	-1.2	.	.	.	.
COc1ccc(C)cc1NC(=O)C1CCCN(S(=O)(=O)c2cccc3cccnc23)C1 (stereo not given)	i	100*	-3.2	-0.1	i	i	-0.915	-4.5
Fc1cccc(Cl)c1-c1nnc2ccc3ccccc3n12	i	25*	-1.3	-9.1	i	i	-0.898	-10.0
Nc1cc(Cl)ccc1CN1C(=O)c2ccccc2C1=O	.	.	.	0.0	.	.	.	.
O=C1NC(=O)/C(=C/c2ccc(-c3cc(C(=O)O)ccc3Cl)o2)S1	i	i	13.5	6.4	.	.	.	.
O=C(CCc1ccccc1)NNC(=S)NC(=O)c1ccc(Cl)cc1	.	100*	.	.	25.0%*	65.0%*	-0.89	-19.0
CC1CC(C)CN(c2nc(N(C)c3ccccc3)nc(N)c2[N+](=O)[O-])C1 (stereo not given)	i	25*	-17.5	-0.4	i	i	-1.14	-16.5
Cc1ccc([C@H]2C(C(=O)O)=CCN2S(=O)(=O)c2ccc(C)cc2)cc1	.	.	.	-1.7	.	.	.	.
CC(C)[C@H](NS(=O)(=O)c1ccccc1F)C(=O)OCC(=O)Nc1cccc(S(N)(=O)=O)c1	i	.	0.1	-1.5	.	.	.	.
O=C(/C=C/c1ccc([N+](=O)[O-])cc1)Nc1cccc(S(=O)(=O)NC2=NCCCCC2)c1	i	.	2.9	0.3	.	.	.	.
Cc1cccnc1NC(=O)CNC(=O)c1cccs1	i	i	-0.8	1.4	.	.	.	.
